Measured values from ChEMBL document CHEMBL1121554, “Antimalarials. 12. Preparation of carbon isosteres of selected 4-pyridinemethanols as suppressive antimalarials” (1980).
Active and inactive are the calls of the source.

How the values were obtained:
Mus musculus [1] = assay: Compound was evaluated for the antimalarial activity against Plasmodium berghei in mice (Mus musculus) at the dose 320 (mg/kg) administered subcutaneously; (C) is the number of mice (Mus musculus) surviving out of five at 60 days post-infection; format: functional
Procedure, shortened: (§1)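 P. berghei-infected mice, five per dose group; one subcutaneous dose given 72 h after infection. Read-out is the increase in mean survival time over infected controls, counted as active when the increase is at least 100%. Cures are mice alive out of five at 60 days post-infection. Testing was done at Rane Laboratories, University of Miami.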

Mus musculus [2] = assay: Compound was evaluated for the antimalarial activity against Plasmodium berghei in mice (Mus musculus) at the dose 80 (mg/kg) administered subcutaneous; (A) active; format: functional; procedure, shortened: as §1
Mus musculus [3] = assay: Compound was evaluated for the antimalarial activity against Plasmodium berghei in mice (Mus musculus) at the dose 20 (mg/kg) administered subcutaneously; format: functional; procedure, shortened: as §1
Mus musculus [4] = assay: Compound was evaluated for the antimalarial activity against Plasmodium berghei in mice (Mus musculus) at the dose 160 (mg/kg) administered subcutaneously; (C) is the number of mice (Mus musculus) surviving out of five at 60 days post-infection; format: functional; procedure, shortened: as §1
Mus musculus [5] = assay: Compound was evaluated for the antimalarial activity against Plasmodium berghei in mice (Mus musculus) at the dose 40 (mg/kg) administered subcutaneously; format: functional; procedure, shortened: as §1
Mus musculus [6] = assay: Compound was evaluated for the antimalarial activity against Plasmodium berghei in mice (Mus musculus) at the dose 80 (mg/kg) administered subcutaneously; IA is defined as inactive.; format: functional, organism-based
Mus musculus [7] = assay: Compound was evaluated for the antimalarial activity against Plasmodium berghei in mice (Mus musculus) at the dose 80 (mg/kg) administered subcutaneously; (C) is the number of mice (Mus musculus) surviving out of five at 60 days post-infection; format: functional; procedure, shortened: as §1
Mus musculus [8] = assay: Compound was evaluated for the antimalarial activity against Plasmodium berghei in mice (Mus musculus) at the dose 640 (mg/kg) administered subcutaneously; (C) is the number of mice (Mus musculus) surviving out of five at 60 days post-infection; format: functional; procedure, shortened: as §1
Mus musculus [9] = assay: Compound was evaluated for the antimalarial activity against Plasmodium berghei in mice (Mus musculus) at the dose 40 (mg/kg) administered subcutaneously; (A) active; format: functional; procedure, shortened: as §1
Mus musculus [10] = assay: Compound was evaluated for the antimalarial activity against Plasmodium berghei in mice (Mus musculus) at the dose 40 (mg/kg) administered subcutaneously; (C) is the number of mice (Mus musculus) surviving out of five at 60 days post-infection; format: functional; procedure, shortened: as §1
Mus musculus [11] = assay: Compound was evaluated for the antimalarial activity against Plasmodium berghei in mice (Mus musculus) at the dose 20 (mg/kg) administered subcutaneously; (A) active; format: functional; procedure, shortened: as §1
Mus musculus [12] = assay: Compound was evaluated for the antimalarial activity against Plasmodium berghei in mice (Mus musculus) at the dose 320 (mg/kg) administered subcutaneously; (A) active; format: functional; procedure, shortened: as §1
Mus musculus [13] = assay: Compound was evaluated for the antimalarial activity against Plasmodium berghei in mice (Mus musculus) at the dose 160 (mg/kg) administered subcutaneously; (A) active; format: functional; procedure, shortened: as §1
Mus musculus [14] = assay: (§2) Compound was evaluated for the antimalarial activity against Plasmodium berghei in mice (Mus musculus) at the dose 80 (mg/kg) administered subcutaneously; format: functional; procedure, shortened: as §1
Mus musculus [15] = assay: as §2; format: functional; remark: listed apart in the source

SMILES | No. of cures (Mus musculus [1]) | Delta MST (Mus musculus [3]) | No. of cures (Mus musculus [4]) | Delta MST (Mus musculus [5]) | No. of cures (Mus musculus [7]) | No. of cures (Mus musculus [8]) | other results
CCCCN(CCCC)CC(O)c1cc(/C=C/c2ccc(C(F)(F)F)cc2)cc(/C=C/c2ccc(C(F)(F)F)cc2)c1 (stereo unspecified) | 5 | 0.5 days | 5 | 0.5 days | – | – | Delta MST (Mus musculus [2]): 8.1 days
CCCCNCC(O)c1cc(/C=C/c2ccc(C(F)(F)F)cc2)cc(/C=C/c2ccc(C(F)(F)F)cc2)c1 (stereo unspecified) | – | – | – | – | – | – | Delta MST (Mus musculus [6]): inactive
CCCCN(CCCC)CC(O)c1cc(-c2ccc(Cl)cc2)nc(-c2ccc(Cl)cc2)c1 (stereo unspecified) | 4 | 2.3 days | 3 | – | 3 | 5 | Delta MST (Mus musculus [9]): 15.7 days
CCCCNCC(O)c1cc(/C=C/c2ccc(C(F)(F)F)cc2)nc(/C=C/c2ccc(C(F)(F)F)cc2)c1 (stereo unspecified) | – | – | – | – | – | – | Delta MST (Mus musculus [6]): inactive
CCCCNCC(O)c1cc(-c2ccc(Cl)cc2)cc(-c2ccc(Cl)cc2)c1 (stereo unspecified) | 5 | 0.5 days | 5 | 1.3 days | 3 | – | –
CCCCNCC(O)c1cc(-c2ccc(Cl)cc2)nc(-c2ccc(Cl)cc2)c1 (stereo unspecified) | 5 | – | 3 | – | 2 | 5 | No. of cures (Mus musculus [10]): 1; Delta MST (Mus musculus [11]): 10.8 days
CCCCN(CCCC)CC(O)c1cc(-c2ccc(Cl)cc2)cc(-c2ccc(Cl)cc2)c1 (stereo unspecified) | – | 0.3 days | – | 0.5 days | – | 5 | Delta MST (Mus musculus [12]): 13.9 days; Delta MST (Mus musculus [13]): 9.7 days; Delta MST (Mus musculus [14]): 4.1 days
CCCCN(CCCC)CC(O)c1cc(/C=C/c2ccc(C(F)(F)F)cc2)nc(/C=C/c2ccc(C(F)(F)F)cc2)c1 (stereo unspecified) | 5 | 0.2 days | 5 | 2.9 days | – | 5 | No. of cures (Mus musculus [15]): 2
